In article PMC4475452 (Chemistry & biology, 2015):

What was measured:
Type in all cases: cell-based
BRD2 = BRD2 protein degradation by immunoblot; details: Supp Figure 3
Ramos cells = test: PARP cleavage by immunoblot; details: 48 hours, 0.1 µM
SLC19A1 = SLC19A1 expression by RT-qPCR in Namalwa cells; details: for Time for SLC19A1 to recover to control treatment level post compound removal: 24 hours treatment (1.0 µM), qPCR
BL cell lines [1] = test: Proliferation by CellTiter-Glo assay in BL cell lines; details: 72 hours; for Effect on proliferation: BL cell lines, CTG assay
In short: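 Burkitt lymphoma cells were seeded at 50000 per 100 µl in 96-well plates and given increasing concentrations of test compound. After 72 hours, CellTiter-Glo reagent was added and luminescence was read. Relative growth was calculated against DMSO-treated control cells.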

BL cell lines [2] = test: Caspase-Glo 3/7 apoptosis induction assay in BL cell lines; details: 24 hour treatment, four BL cell lines; ARV-825 0.1 µM, JQ1 1.0 µM, OTX015 1.0 µM
In short: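 Four Burkitt lymphoma lines (Namalwa, Ramos, CA-46, DAUDI; from ATCC, maintained as instructed) were exposed for 24 hours to test compounds at 0.1 or 1.0 µM. Puromycin served as the apoptosis-induction positive control. Caspase 3/7 activity was read by luminescent Caspase-Glo 3/7 assay following the manufacturer's protocol.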

BRD3 = BRD3 protein degradation by immunoblot; details: Supp Figure 3
c-MYC = c-MYC protein level by immunoblot in BL cell lines; details: for c-MYC level suppression: overnight treatment with increasing doses, BL cells, immunoblot; for c-MYC level upon withdrawal of compound from culture media: 1.0 µM for 24 hours, then removal, Namalwa and Ramos cells; for Time for c-MYC to recover to control level after compound removal: Namalwa cells, 24 hrs treatment (1.0 µM), three washes
BRD4 = BRD4 (Homo sapiens, UniProt O60885); test: BRD4 protein level by immunoblot in BL cell lines

Row | Effect on BRD4 protein level (BRD4) | Compound | BRD2 degradation (BRD2) | Apoptosis (PARP cleavage) (Ramos cells) | SLC19A1 suppression (SLC19A1; compared with JQ1 and OTX015) | Proliferation suppression in presence of excessive pomalidomide (BL cell lines [1]; ARV-825 0.01 or 0.1 µM with pomalidomide 1.0 or 10.0 µM) | Effect on proliferation (BL cell lines [1]) | Caspases 3/7 activity (BL cell lines [2]) | BRD3 degradation (BRD3) | c-MYC level suppression (c-MYC) | Time for SLC19A1 to recover to control treatment level post compound removal (SLC19A1) | c-MYC level upon withdrawal of compound from culture media (c-MYC) | Time for c-MYC to recover to control level after compound removal (c-MYC)
1 |  | Cc1sc2c(c1C)C(c1ccc(Cl)cc1)=N[C@@H](CC(=O)Nc1ccc(OCCOCCOCCOCCNc3cccc4c3C(=O)N(C3CCC(=O)NC3=O)C4=O)cc1)c1nnc(C)n1-2 (some centres unmarked) [ARV-825] | can be degraded | significant apoptosis | suppressed more substantially | rescued the proliferation suppression effect | more pronounced suppression of proliferation than both JQ1 and OTX015 | increased caspases 3/7 activity | can be degraded | more pronounced downregulation of c-MYC |  |  | 
2 |  | Cc1sc2c(c1C)C(c1ccc(Cl)cc1)=N[C@@H](CC(=O)OC(C)(C)C)c1nnc(C)n1-2 [JQ1] |  |  |  |  |  | not with high dose of JQ1 and OTX015 |  | unable to suppress c-MYC levels fully | 6 h | rapidly restored to normal | 4 h
3 |  | Cc1sc2c(c1C)C(c1ccc(Cl)cc1)=N[C@@H](CC(=O)Nc1ccc(O)cc1)c1nnc(C)n1-2 [OTX015] |  |  |  |  |  | not with high dose of JQ1 and OTX015 |  | unable to suppress c-MYC levels fully | 6 h | rapidly restored to normal | 4 h
4 | no impact on BRD4 protein levels | Nc1cccc2c1C(=O)N(C1CCC(=O)NC1=O)C2=O (centres unmarked) [pomalidomide] |  |  |  |  | didn’t show any significant effects |  |  |  |  |  | 
